Assay results: ChEMBL document CHEMBL2424608, “Discovery of novel N-substituted carbazoles as neuroprotective agents with potent anti-oxidative activity” (Eur J Med Chem, 2013)
Calls of active or inactive are those of the source. The rule behind the calls is not given here.

Tests used:
HT-22 [1] = experiment: Neuroprotective activity against mouse HT22 cells assessed as inhibition of HCA-induced cell injury pretreated at 30 uM for 30 mins measured after 24 hrs by MTT assay; format: functional
Outline: (§1)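 HT22 mouse hippocampal cells in DMEM/10% FBS at 37 °C, 5% CO2, seeded at 4000 cells/well. Compound (30 mM DMSO stock, diluted in medium) added 30 min before glutamate (2 mM) or HCA (500 µM), then 24 h exposure. Controls get vehicle. Viability by MTT (500 µg/mL, 1 h, 37 °C), DMSO solubilisation, A570 relative to control = 100%. n = 6.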

HT-22 [2] = experiment: Neuroprotective activity against mouse HT22 cells assessed as inhibition of HCA-induced cell injury pretreated at 3 uM for 30 mins measured after 24 hrs by MTT assay; format: functional; outline: as §1
HT-22 [3] = experiment: Neuroprotective activity against mouse HT22 cells assessed as inhibition of HCA-induced cell injury pretreated at 10 uM for 30 mins measured after 24 hrs by MTT assay; format: functional; outline: as §1
HT-22 [4] = experiment: Neuroprotective activity against mouse HT22 cells assessed as inhibition of glutamate-induced cell injury pretreated at 30 uM for 30 mins measured after 24 hrs by MTT assay; format: functional; outline: as §1
HT-22 [5] = experiment: Neuroprotective activity against mouse HT22 cells assessed as inhibition of glutamate-induced cell injury pretreated at 10 uM for 30 mins measured after 24 hrs by MTT assay; format: functional; outline: as §1
HT-22 [6] = experiment: Neuroprotective activity against mouse HT22 cells assessed as inhibition of glutamate-induced cell injury pretreated at 3 uM for 30 mins measured after 24 hrs by MTT assay; format: functional; outline: as §1
HT-22 [7] = experiment: Neuroprotective activity against mouse HT22 cells assessed as inhibition of glutamate-induced cell shrinkage and debris pretreated at 3 uM for 30 mins measured after 24 hrs by phase-contrast microscopy; format: functional, cell-based
Outline: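 HT22 cells get compound 30 min before glutamate (2 mM). Morphology is viewed by inverted phase-contrast microscopy.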

HT-22 [8] = experiment: Neuroprotective activity against mouse HT22 cells assessed as inhibition of glutamate-induced ROS production pretreated for 30 mins measured after 10 hrs by DHE-based fluorescence assay; format: functional, cell-based
Outline: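 HT22 cells get compound for 30 min, then glutamate (2 mM). After exposure, cells are washed with PBS pH 7.4 and loaded with DHE at 10 µM in serum-free DMEM for 30 min. Fluorescence microscopy plus plate-reader intensity at ex 485/em 595 nm.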

HT-22 [9] = experiment: Neuroprotective activity against mouse HT22 cells assessed as inhibition of glutamate-induced cell injury pretreated for 30 mins measured after 24 hrs by MTT assay; format: functional, cell-based; outline: as §1
HT-22 [10] = experiment: Cytotoxicity against mouse HT22 cells at 30 uM by LDH assay; format: cell-based; conditions: ht-22, 30 µM
Outline: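 HT22 cells given compound alone at 30 µM; cytotoxicity read by LDH release assay.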

HT-22 [11] = experiment: Neuroprotective activity against mouse HT22 cells assessed as inhibition of glutamate-induced GSH depletion pretreated at 10 to 30 uM for 30 mins measured after 10 hrs by glutathione assay kit

Row | Compound | inhibition at 30 µM (HT-22 [1]) [%] | inhibition at 3 µM (HT-22 [2]) [%] | inhibition at 10 µM (HT-22 [3]) [%] | inhibition at 30 µM (HT-22 [4]) [%] | inhibition at 10 µM (HT-22 [5]) [%] | inhibition at 3 µM (HT-22 [6]) [%] | inhibition (HT-22 [1]) | inhibition (HT-22 [4]) | inhibition (HT-22 [7]) | inhibition (HT-22 [8]) | inhibition (HT-22 [9]) | Activity (HT-22 [10]) | inhibition (HT-22 [11])
1 | COc1ccc2c3ccccc3n(S(=O)(=O)c3ccc(C)cc3)c2c1 | 0 | 0 | 0 | 4 | 2 | 0.8 | – | – | – | – | – | – | –
2 | CCc1ccc(S(=O)(=O)n2c3ccccc3c3ccccc32)cc1 | 30 | 0 | 6 | 28 | 3 | 0 | – | – | – | – | – | – | –
3 | COc1ccc2c(c1)c1ccccc1n2-c1ccc(C(C)(C)C)cc1 | 0 | 0 | 0 | 0 | 0 | 0 | – | – | – | – | – | – | –
4 | c1ccc(-n2c3ccccc3c3ccccc32)cc1 | 5 | 0 | 0 | 6 | 7 | 0 | – | – | – | – | – | – | –
5 | Fc1cccc(-n2c3ccccc3c3ccccc32)c1 | 0 | 0 | 0 | 0 | 0 | 0 | – | – | – | – | – | – | –
6 | FC(F)(F)c1ccc(-n2c3ccccc3c3ccccc32)cc1 | 80 | 0 | 10 | 68 | 14 | 0 | – | – | – | – | – | – | –
7 | CCCCn1c2ccccc2c2ccccc21 | 0 | 0 | 0 | 0 | 0 | 0 | – | – | – | – | – | – | –
8 | OCCCCn1c2ccccc2c2ccccc21 | 12 | 0 | 1 | 4 | 1 | 0 | – | – | – | – | – | – | –
9 | Brc1ccc(-n2c3ccccc3c3ccccc32)cc1 | 0 | 0 | 0 | 0 | 0 | 0 | – | – | – | – | – | – | –
10 | Cc1ccc(S(=O)(=O)n2c3ccccc3c3ccc(C(F)(F)F)cc32)cc1 | 38 | 0 | 6 | 42 | 10 | 0 | – | – | – | – | – | – | –
11 | Cc1ccc(-n2c3ccccc3c3ccc4ccccc4c32)cc1 | 0 | 0 | 0 | 0 | 0 | 0 | – | – | – | – | – | – | –
12 | c1ccc2c(c1)sc1ccccc12 | – | – | – | – | – | – | inactive | inactive | – | – | – | – | –
13 | COc1ccc2c(c1)c1ccccc1n2S(=O)(=O)c1ccc(C)cc1 | 0 | 0 | 0 | 5.2 | 3 | 0 | – | – | – | – | – | – | –
14 | Clc1ccc(-n2c3ccccc3c3ccccc32)cc1 | 40 | 0 | 0 | 20 | 0 | 0 | – | – | – | – | – | – | –
15 | COc1ccc(-n2c3ccccc3c3ccccc32)cc1 | 71 | 0 | 32 | 59 | 25 | 3 | – | – | – | – | – | – | –
16 | Cc1ccc(-n2c3ccccc3c3ccccc32)cc1 | 0 | 0 | 0 | 0 | 0 | 0 | – | – | – | – | – | – | –
17 | Cc1ccc(S(=O)(=O)n2c3ccccc3c3ccccc32)cc1 | 34 | 4 | 13 | 47 | 10 | 0 | – | – | – | – | – | – | –
18 | c1ccc2c(c1)oc1ccccc12 | – | – | – | – | – | – | inactive | inactive | – | – | – | – | –
19 | CC(C)(C)c1ccc(-n2c3ccccc3c3ccccc32)cc1 | 63 | 2 | 30 | 70 | 35 | 0 | – | – | – | – | – | – | –
20 | Cc1ccc(S(=O)(=O)n2c3ccccc3c3ccc(C#N)cc32)cc1 | 0 | 0 | 0 | 7 | 2 | 3 | – | – | – | – | – | – | –
21 | CN(C)c1ccc(-n2c3ccccc3c3ccccc32)cc1 | 81 | 0 | 30 | 77 | 40 | 20 | – | – | – | – | – | – | –
22 | c1ccc2c(c1)c1ccccc1n2C1CCCCC1 | 10 | 7 | 8 | 20 | 8 | 3 | – | – | – | – | – | – | –
23 | Cc1ccc(S(=O)(=O)n2c3ccccc3c3ccc(-c4ccccc4)cc32)cc1 | 30 | 11 | 18 | 30 | 19 | 12 | – | – | – | – | – | – | –
24 | Fc1ccc(-n2c3ccccc3c3ccccc32)cc1 | 0 | 0 | 0 | 0 | 0 | 0 | – | – | – | – | – | – | –
25 | Cc1ccc(-n2c3ccccc3c3ccc(-c4ccccc4)cc32)cc1 | 44 | 64 | 77 | 50 | 69 | 63 | – | – | Active | Dose-dependent effect | Dose-dependent effect | Non-toxic | inactive
26 | Cc1ccc(S(=O)(=O)n2c3ccccc3c3ccc4ccccc4c32)cc1 | 30 | 18 | 30 | 26 | 16 | 4 | – | – | – | – | – | – | –
27 | Cc1ccc(-n2c3ccccc3c3ccccc32)nc1 | 12 | 0 | 5 | 5 | 0 | 0 | – | – | – | – | – | – | –
